# The source made the active and inactive calls.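 How the source made its calls: active means compounds whose fitted half-maximal growth inhibition concentration is at most ten times the top tested dose; inconclusive means flat curve with 30 to 70% inhibition, or poor fit; inactive means the rest.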
# Legend:
# [1] = tested on: C. albicans CaCi-2 + fluconazole, Alamar Blue growth, 48 h; assay: antifungal growth reduction in resistant isolate – CaCi-2, fluconazole present, retest, powder, set 6, confirmation (AID 504502)
# How it was run: (§1)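 Signal: Alamar Blue fluorescence at 1:200 final, excitation 544 nm, emission 590 nm | Test system: Fluconazole-resistant Candida albicans strain CaCi-2 | Quantity: Fungal inoculum at starting OD600 of 0.00015 | Probe or stimulus: Fluconazole 8 µg/mL | Buffer or medium: Defined RPMI medium with MOPS buffer | Times: 48 h growth at 37 °C, 2 h dye step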
# [2] = as above; details: C. albicans CaCi-2 + fluconazole, Alamar Blue growth, 48 h; at 12 µM (top of the series)
# How it was run: as §1
SMILES,AC50 [1],"activity change, negative = inhibition [2]"
COC(=O)Cn1nc(-c2cccc(OC)c2)c2ccccc21,348 nM,–
O=C(Cn1c2ccc(F)cc2c2nc3n(c(=O)c21)CCS3)N1CCC(F)(F)C1,717 nM,–
COC(=O)Cn1nc(-c2ccccc2)c2cccnc21,–,-41.1% (inactive)
COC(=O)Cn1c2ccc(F)cc2c2nc3n(c(=O)c21)CCS3,2080 nM,–
COC(=O)n1nc(-c2ccccc2)c2ccccc21,–,10.4% (inactive)
COC(=O)Cn1nc(-c2cccc(F)c2)c2ccccc21,1170 nM,–
O=C(Cn1c2ccccc2c2nc3n(c(=O)c21)CCS3)N1CCC(F)(F)CC1,1470 nM,–
COC(=O)Cn1nc(-c2cccnc2)c2ccccc21,–,-23.4% (inactive)
O=C(O)Cn1c2ccc(F)cc2c2nc3n(c(=O)c21)CCS3,–,0.059% (inactive)
O=C(Cn1c2ccccc2c2nc3n(c(=O)c21)CCS3)N1CCC(F)(F)C1,3700 nM,–
COC(=O)Cn1nc(C2CC2)c2ccccc21,–,0.132% (inactive)
COC(=O)Cn1nc(-c2cnco2)c2ccccc21,–,-10.5% (inactive)
CC1CCN(CCn2c3ccccc3c3nc4n(c(=O)c32)CCS4)CC1,–,-9.05% (inactive)
O=C(O)Cn1c2ccccc2c2nc3n(c(=O)c21)CCS3,–,-8.34% (inactive)
CN1CCN(C(=O)Cn2c3ccccc3c3nc4n(c(=O)c32)CCS4)CC1,4740 nM,–
O=C(Cn1c2ccccc2c2nc3n(c(=O)c21)CCS3)N1CCCCC1,1250 nM,–
O=C(Cn1c2ccc(F)cc2c2nc3n(c(=O)c21)CCS3)N1CCCC1,298 nM,–
COC(=O)Cn1nc(C(C)(C)C)c2ccccc21,–,3% (inactive)
O=C(Cn1c2ccccc2c2nc3n(c(=O)c21)CCS3)N1CCCC1,795 nM,–
O=C(Cn1c2ccccc2c2nc3n(c(=O)c21)CCS3)N1CC=CC1,821 nM,–
CC1(O)CN(C(=O)Cn2c3ccccc3c3nc4n(c(=O)c32)CCS4)C1,–,-0.117% (inactive)
CCc1nn(CC(=O)OC)c2ccccc12,–,6.18% (inactive)
COC(=O)Cn1nc(C2CCCCC2)c2ccccc21,1800 nM,–
O=C(Cn1c2ccc(F)cc2c2nc3n(c(=O)c21)CCS3)N1CC=CC1,276 nM,–
COC(=O)Cn1nc(-c2cccc(C)c2)c2ccccc21,646 nM,–
O=C(Cn1c2ccc(F)cc2c2nc3n(c(=O)c21)CCS3)N1CCC(F)(F)CC1,391 nM,–
